Compound activity as filed in PubChem BioAssay.
Only some compounds are listed: those with a hit (about 2.9% of all), similar ones and a draw of the others.
PGC1a acetyl inh: lowers PGC1a acetylation signal in U2OS cells. 350,000 compounds, 0.17% hits. AlphaScreen anti-acetyl-lysine; with virally co-expressed GCN5 acetyltransferase. AID 651687. inhibition, % at 15.6 µM;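 active = every replicate shows inhibition of at least 40%; inconclusive = mean inhibition at least 40% but some replicate below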
C2C12 statin: suppression of simvastatin myotoxicity. 330,000 compounds, 0.78% hits. rescue of ATP level, % at 7.49 µM. C2C12 myotubes + simvastatin, ATP luminescence, 48 h; scaled: DMSO 0, geranylgeraniol control 100;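 active = mean ATP rescue above about 67%, or every replicate alone reaching that limit, limit read from the data, passing the limit was not always enough; inconclusive = no clear call, values can overlap the other calls; inactive = mean under the limit and some replicate under it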;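 also: myotubes were challenged with 10 µM simvastatin during compound exposure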
S100A4 MyoIIA: blocks human S100A4 binding to myosin IIA peptide | P26447 | S100A4/TAMRA-MyoIIA peptide fluorescence polarization | inhibition, % at 10.7 µM | 360,000 compounds, 0.14% hits | AID 652163;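 active = mean inhibition of at least 70% across replicates, with every replicate also reaching that level; inconclusive = mean inhibition reaches 70% but some replicates fall short; inactive = mean inhibition below 70%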
Target sequence (P26447 whole entry, looked up): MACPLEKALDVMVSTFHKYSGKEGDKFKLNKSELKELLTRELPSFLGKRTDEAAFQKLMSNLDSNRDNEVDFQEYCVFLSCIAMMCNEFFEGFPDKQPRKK
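assay system = human S100A4 monomer with TAMRA-labelled myosin IIA peptide | also added = labelled myosin peptide probe, 5 nM | incubation = 5 min between mix addition and reading | control set = DMSO and TFP controls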
DENV2 CPE rescue: inhibitors of DENV2 cytopathic effect | CPE inhibition, % at 9.99 µM | 350,000 compounds, 1.7% hits | DENV2-infected cells, cytopathic effect rescue, plate reader; in the data active = CPE inhibition above about 20%, passing the limit was not always enough; inconclusive = no clear call, values can overlap the other calls; tested in BHK-21 cells
SIRT5 block: inhibitors of human sirtuin-5 desuccinylase | AID 652115 | inhibition, % at 15 µM | 330,000 compounds, 1.1% hits | Purified SirT5, succinyl-peptide AMC, trypsin-coupled fluorescence; in the data active = inhibition above about 15%; inconclusive = no clear call, values can overlap the other calls
Target sequence (Q9NXA8 whole entry, looked up): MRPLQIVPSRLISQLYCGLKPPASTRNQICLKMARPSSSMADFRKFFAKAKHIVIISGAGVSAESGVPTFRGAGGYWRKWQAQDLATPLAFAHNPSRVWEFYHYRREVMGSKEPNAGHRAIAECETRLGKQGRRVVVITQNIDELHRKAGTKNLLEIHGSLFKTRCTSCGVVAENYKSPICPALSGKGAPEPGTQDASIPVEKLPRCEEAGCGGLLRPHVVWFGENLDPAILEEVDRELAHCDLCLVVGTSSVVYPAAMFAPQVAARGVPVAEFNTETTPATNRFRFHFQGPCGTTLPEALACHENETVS
Of the large screens only hits and unclear results are named; the others gave an inactive call.

C[C@@H]1CN([C@@H](C)CO)C(=O)c2cccc(NC(=O)C3CCCCC3)c2O[C@@H]1CN(C)Cc1ccc2c(c1)OCO2	none
CCOCCn1c(N2CCN(c3ccc(OC)cc3)CC2)nc2c1c(=O)[nH]c(=O)n2C	C2C12 statin 103.0 (no result: DENV2 CPE rescue)
O=C(/C=C/c1ccco1)NC(=S)Nc1ccc(C(=O)O)cc1	SIRT5 block 21.9 (no result: PGC1a acetyl inh, C2C12 statin)
Cc1cc(C)c(C)c(S(=O)(=O)N2CCN(c3ccccn3)CC2)c1C	none
O=C(NCC1CCCCC1)[C@@H]1[C@@H](CO)[C@@H]2Cn3c(ccc(-c4cncnc4)c3=O)[C@H]1N2	none (no result: PGC1a acetyl inh)
CCCNC(=O)c1onc(CSc2ccc(Cl)cc2)c1C(=O)NCCC(C)C	C2C12 statin 75 (no result: DENV2 CPE rescue)
COC(=O)c1c(CC[C@@H](CO)NC(=O)N[C@H](Cc2ccccc2)Cn2cc(-c3ccccn3)nn2)oc(C(C)=O)c1C(=O)OC	DENV2 CPE rescue 31 (no result: C2C12 statin)
O=C(c1ccc(N2CCCC2)c([N+](=O)[O-])c1)N1CCN(S(=O)(=O)c2ccccc2)CC1	SIRT5 block 32.6
C=C[C@@H](COC(C)=O)N(Cc1ccccc1[N+](=O)[O-])S(=O)(=O)c1ccc(Br)cc1	none (no result: C2C12 statin)
O=C(CN1C(=O)/C(=C/c2ccco2)SC1=S)Nc1ccc(O)c(C(=O)O)c1	SIRT5 block 53.0
C[C@H]1CN([C@@H](C)CO)S(=O)(=O)c2ccc(C#CC3CC3)cc2O[C@@H]1CN(C)Cc1ccccc1F	SIRT5 block 17.4
O=C(Nc1ccc2c(c1)[C@H]1C[C@@H](CC(=O)N3CCc4ccccc4C3)O[C@@H](CO)[C@H]1O2)Nc1ccccc1F	none
CCCCCCOc1ccc(N2C(=O)CC(N3CCN(CCN=CC4C(=O)CC(C)(C)CC4=O)CC3)C2=O)cc1 (stereo unspecified)	SIRT5 block 112.2 (no result: C2C12 statin)
CCNC(=S)N1CCC(C(=O)c2ccc(Cl)cc2)CC1	none
O=C(O)[C@@H]1[C@@H](CO)[C@@H]2Cn3c(ccc(-c4cccc(F)c4)c3=O)[C@@H]2N1C(=O)c1ccccn1	none (no result: PGC1a acetyl inh, S100A4 MyoIIA, DENV2 CPE rescue, SIRT5 block)
C[C@H]1CN([C@@H](C)CO)C(=O)c2cc(/C=C/c3ccccc3)cnc2O[C@H]1CN(C)C(=O)Cc1cccnc1	none
CNC[C@@H]1OCCCC[C@H](C)Oc2ccc(NS(=O)(=O)c3c(C)noc3C)cc2C(=O)N([C@@H](C)CO)C[C@H]1C	DENV2 CPE rescue 122.5 (no result: C2C12 statin, S100A4 MyoIIA, SIRT5 block)
COc1ccc(NC(=S)NC(=O)/C=C/c2cccs2)cc1	none (no result: PGC1a acetyl inh, C2C12 statin)
CCOC(=O)c1ccc(NC(=S)NCCCn2ccnc2)cc1	none
Cc1nc(C(C)N(C)Cc2nc(-c3ccc4c(c3)OCO4)no2)c(C)s1 (stereo unspecified)	PGC1a acetyl inh 97.1
CC1=CC(C)(C)n2c(O)c(N=N)c3cc(C)cc1c32	DENV2 CPE rescue 49.2 (no result: C2C12 statin)
CNC[C@H]1Oc2c(NS(=O)(=O)c3cccs3)cccc2C(=O)N([C@@H](C)CO)C[C@H]1C	DENV2 CPE rescue 26
O=C(c1ccccc1F)N1C[C@H]2[C@@H](c3ccccc31)[C@H](CO)N2C(=O)c1ccncc1	DENV2 CPE rescue 21.9
CC(C)NC(=O)Nc1ccc2c(c1)CC(=O)N([C@@H](C)CO)C[C@@H](C)[C@H](CN(C)S(=O)(=O)c1ccc(F)cc1)O2	DENV2 CPE rescue 45
CNC[C@H]1OCCCC[C@H](C)Oc2ccc(NS(=O)(=O)c3c(C)noc3C)cc2C(=O)N([C@@H](C)CO)C[C@@H]1C	none (no result: C2C12 statin, S100A4 MyoIIA, SIRT5 block)
C[C@@H]1CCCCO[C@H](CN(C)C)[C@H](C)CN([C@@H](C)CO)C(=O)c2cc(NS(C)(=O)=O)ccc2O1	none (no result: S100A4 MyoIIA, DENV2 CPE rescue, SIRT5 block)
CO[C@@H]1CC[C@H]2CCN(C)C(=O)[C@H](C)N(C)C(=O)c3cc(C#N)ccc3OC[C@@H]1O2	none (no result: PGC1a acetyl inh)
C[C@H]1CN([C@@H](C)CO)C(=O)c2cccc(NC(=O)C3CCCCC3)c2O[C@@H]1CN(C)C(=O)Nc1ccc(C(F)(F)F)cc1	none
N#C/C(C(=O)NCc1ccco1)=C1/SC(Cc2ccc(F)cc2)C(=O)N1c1ccccc1 (stereo unspecified)	C2C12 statin 87 (no result: S100A4 MyoIIA, DENV2 CPE rescue, SIRT5 block)
C[C@@H]1CN([C@H](C)CO)C(=O)c2c(c3ccccc3n2C)-c2ccccc2CO[C@H]1CN(C)S(=O)(=O)c1ccc([N+](=O)[O-])cc1	SIRT5 block 32 (no result: C2C12 statin)
CNC[C@H]1OCCCC[C@@H](C)Oc2ccc(NC(=O)C3CCCCC3)cc2C(=O)N([C@@H](C)CO)C[C@@H]1C	S100A4 MyoIIA 96.9
C[C@@H]1CN([C@H](C)CO)C(=O)c2cccc(NC(=O)c3nc4ccccc4s3)c2O[C@H]1CN(C)C	none
CC(C)[C@@H](C(=O)NC1CCN(Cc2ccccc2)CC1)N1C(=O)N2CCc3c([nH]c4ccccc34)[C@@]2(C)C1=O	DENV2 CPE rescue 39 (no result: SIRT5 block)
CO[C@@H]1CN(C)C(=O)c2cc(NC(=O)c3ccccc3F)ccc2OC[C@H](C)N(CC2CC2)C[C@@H]1C	DENV2 CPE rescue 43
O=C(CN1C(=O)/C(=C/c2ccco2)SC1=S)Nc1ccc(C(=O)O)c(O)c1	SIRT5 block 62.0
CCc1noc(N)c1C(=O)Nc1ccc(F)c(Cl)c1	none (no result: S100A4 MyoIIA, DENV2 CPE rescue, SIRT5 block)
Cc1ccc(S(=O)(=O)N(C)C[C@@H]2Oc3ccc(NC(=O)Nc4ccc(F)cc4)cc3CC(=O)N([C@H](C)CO)C[C@@H]2C)cc1	none
Cc1noc(C)c1NC(=O)Nc1ccc2c(c1)C(=O)N([C@@H](C)CO)C[C@@H](C)[C@H](CN(C)S(=O)(=O)c1ccc(Cl)cc1)O2	DENV2 CPE rescue 28.2
CNC(=O)c1[nH]cnc1C(=O)Nc1ccc(Cl)cc1	DENV2 CPE rescue 41
CO[C@H]1CN(C)C(=O)c2ccc(NC(=O)Nc3c(C)noc3C)cc2OC[C@H](C)N(CC2CC2)C[C@H]1C	none
COc1ccc(CC(N)c2csc(NC(=O)c3ccc(F)cc3)n2)cc1 (stereo unspecified)	none (no result: SIRT5 block)
COc1ccc(C2=CC(=O)C[C@H](CN3C(=O)c4ccccc4C3=O)N(C(=O)OC(C)(C)C)O2)cc1	none
CCOC(=O)N/N=C/c1cc(C)n(-c2cccc3ccccc23)c1C	DENV2 CPE rescue 37.2 (no result: C2C12 statin)
COc1ccc(CN(C)C[C@H]2Oc3ccc(NC(=O)C4CC4)cc3CC(=O)N([C@H](C)CO)C[C@@H]2C)cc1	DENV2 CPE rescue 79.2 (no result: C2C12 statin)
Cc1ccnc(SCC(=O)Nc2cc(C)on2)n1	none (no result: C2C12 statin)
O=C(CCCN1C(=O)/C(=C/c2ccccc2)SC1=S)Nc1ccc(C(=O)O)c(O)c1	SIRT5 block 46
CCN1CCC(N2CCN(c3ccc(F)cc3)CC2)CC1	DENV2 CPE rescue 28 (no result: PGC1a acetyl inh)
COc1ccc(NC(=O)/C(Cl)=C(/Cl)S(=O)Cc2ccccc2)cn1 (stereo unspecified)	PGC1a acetyl inh 71.4 (no result: C2C12 statin, S100A4 MyoIIA, DENV2 CPE rescue, SIRT5 block)
CC(=O)N(c1ccc2oc(=O)sc2c1)S(=O)(=O)c1cccs1	none (no result: S100A4 MyoIIA, DENV2 CPE rescue, SIRT5 block)
Cc1ccc(-c2csc(NCCn3c(C)nc4cc(C(F)(F)F)ccc43)n2)cc1	DENV2 CPE rescue 45 (no result: SIRT5 block)
C[C@H](CO)N1C[C@H](C)[C@H](CN(C)Cc2ccc(-c3ccccc3)cc2)Oc2ccc(NS(=O)(=O)c3ccc(F)cc3)cc2C1=O	none
CCc1ccc(/C=C2/SC(=S)N(CCC(=O)NCCCN3CCOCC3)C2=O)cc1	none (no result: PGC1a acetyl inh)
